Experimental data: ChEMBL document CHEMBL1811822, “P2-P1' macrocyclization of P2 phenylglycine based HCV NS3 protease inhibitors using ring-closing metathesis” (Bioorg Med Chem, 2011)

system: Hepatitis C virus; assay: Antiviral activity against HCV 1b infected in human HuH7 cells assessed as inhibition of viral replication by luciferase assay; assay type: functional, organism-based, Hepacivirus hominis; details: genotype 1b, Huh-7

| EC50 [µM] | SMILES |
| --- | --- |
| 6 | CCC[C@@H]1NC(=O)[C@@H](NC(=O)[C@@H](NC(=O)OC(C)(C)C)C(C)(C)C)c2ccc(Oc3cc(-c4ccccc4)nc4cc(OC)ccc34)c(c2)/C=C/CCCS(=O)(=O)NC1=O |

system: Hepatitis C virus; assay: Antiviral activity against HCV; assay type: functional, organism-based, Hepacivirus hominis; details: not given

| SMILES | EC50 [µM] |
| --- | --- |
| COc1ccc2c(O[C@@H]3C[C@H]4C(=O)N[C@]5(C(=O)O)C[C@H]5/C=C\CCCCC[C@H](NC(=O)OC5CCCC5)C(=O)N4C3)cc(-c3csc(NC(C)C)n3)nc2c1 [CILUPREVIR] | 0.35 |
| CC(C)(C)OC(=O)N[C@H]1CCCCC/C=C\[C@@H]2C[C@@]2(C(=O)NS(=O)(=O)C2CC2)NC(=O)[C@@H]2C[C@@H](OC(=O)N3Cc4cccc(F)c4C3)CN2C1=O [DANOPREVIR] | 0.0006 |

molecular target: not listed separately; assay: Inhibition of HCV NS3 protease; set-up: species or system Hepacivirus hominis; details: not given
Procedure, shortened: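 Full-length NS3 protein (protease–helicase/NTPase domains) from HCV genotype 1a, wild-type, with a 16-residue NS4A activating-region peptide. Protease activity was read by FRET. Enzyme at 1 nM was incubated 10 min at 30 °C in 50 mM HEPES, pH 7.5. Ki values were derived and reported with standard deviation.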

| Ki [µM] | SMILES |
| --- | --- |
| 0.063 | C=CCCCS(=O)(=O)NC(=O)[C@H](CCC)NC(=O)[C@@H](NC(=O)[C@@H](NC(=O)OC(C)(C)C)C(C)(C)C)c1ccc(Oc2cc(-c3ccccc3)nc3cc(OC)ccc23)c(C=C)c1 |
| 0.048 | C=CCCCS(=O)(=O)NC(=O)[C@H](CCC)NC(=O)[C@H](NC(=O)[C@@H](NC(=O)OC(C)(C)C)C(C)(C)C)c1ccc(Oc2cc(-c3ccccc3)nc3cc(OC)ccc23)c(C=C)c1 |
| 0.04 | COc1ccc2c(O[C@@H]3C[C@H]4C(=O)N[C@]5(C(=O)O)C[C@H]5/C=C\CCCCC[C@H](NC(=O)OC5CCCC5)C(=O)N4C3)cc(-c3csc(NC(C)C)n3)nc2c1 [CILUPREVIR] |

molecular target: not listed separately; assay: Inhibition of protease activity of full-length HCV genotype 1a NS3 protease by FRET assay; details: not given

| Ki [µM] | SMILES |
| --- | --- |
| 0.87 | CCC[C@@H]1NC(=O)[C@H](NC(=O)[C@@H](NC(=O)OC(C)(C)C)C(C)(C)C)c2ccc(Oc3cc(-c4ccccc4)nc4cc(OC)ccc34)c(c2)/C=C\CC2(CC2)S(=O)(=O)NC1=O |
| 0.19 | CCC[C@@H]1NC(=O)[C@@H](NC(=O)[C@@H](NC(=O)OC(C)(C)C)C(C)(C)C)c2ccc(Oc3cc(-c4ccccc4)nc4cc(OC)ccc34)c(c2)/C=C\Cc2ccccc2S(=O)(=O)NC1=O |
| 0.17 | CCC[C@@H]1NC(=O)[C@@H](NC(=O)[C@@H](NC(=O)OC(C)(C)C)C(C)(C)C)c2ccc(Oc3cc(-c4ccccc4)nc4cc(OC)ccc34)c(c2)/C=C\c2ccccc2S(=O)(=O)NC1=O |
| 0.15 | CCC[C@@H]1NC(=O)[C@@H](NC(=O)[C@@H](NC(=O)OC(C)(C)C)C(C)(C)C)c2ccc(Oc3cc(-c4ccccc4)nc4cc(OC)ccc34)c(c2)/C=C/c2ccccc2S(=O)(=O)NC1=O |
| 0.25 | CCC[C@@H]1NC(=O)[C@@H](NC(=O)[C@@H](NC(=O)OC(C)(C)C)C(C)(C)C)c2ccc(Oc3cc(-c4ccccc4)nc4cc(OC)ccc34)c(c2)CCCc2ccccc2S(=O)(=O)NC1=O |
| 0.11 | CCC[C@@H]1NC(=O)[C@@H](NC(=O)[C@@H](NC(=O)OC(C)(C)C)C(C)(C)C)c2ccc(Oc3cc(-c4ccccc4)nc4cc(OC)ccc34)c(c2)/C=C\CC2(CC2)S(=O)(=O)NC1=O |
| 0.39 | CCC[C@@H]1NC(=O)[C@@H](NC(=O)[C@@H](NC(=O)OC(C)(C)C)C(C)(C)C)c2ccc(Oc3cc(-c4ccccc4)nc4cc(OC)ccc34)c(c2)/C=C\CCCS(=O)(=O)NC1=O |
| 0.24 | CCC[C@@H]1NC(=O)[C@@H](NC(=O)[C@@H](NC(=O)OC(C)(C)C)C(C)(C)C)c2ccc(Oc3cc(-c4ccccc4)nc4cc(OC)ccc34)c(c2)/C=C/CCCS(=O)(=O)NC1=O |
| 0.76 | CCC[C@@H]1NC(=O)[C@H](NC(=O)[C@@H](NC(=O)OC(C)(C)C)C(C)(C)C)c2ccc(Oc3cc(-c4ccccc4)nc4cc(OC)ccc34)c(c2)/C=C\CCCS(=O)(=O)NC1=O |
| 0.137 | CCC[C@@H]1NC(=O)[C@@H](NC(=O)[C@@H](NC(=O)OC(C)(C)C)C(C)(C)C)c2ccc(Oc3cc(-c4ccccc4)nc4cc(OC)ccc34)c(c2)/C=C\CCS(=O)(=O)NC1=O |
| 0.94 | CCC[C@@H]1NC(=O)[C@@H](NC(=O)[C@@H](NC(=O)OC(C)(C)C)C(C)(C)C)c2ccc(Oc3cc(-c4ccccc4)nc4cc(OC)ccc34)c(c2)/C=C/CCCCS(=O)(=O)NC1=O |
| 0.71 | CCC[C@@H]1NC(=O)[C@H](NC(=O)[C@@H](NC(=O)OC(C)(C)C)C(C)(C)C)c2ccc(Oc3cc(-c4ccccc4)nc4cc(OC)ccc34)c(c2)/C=C/CCCCS(=O)(=O)NC1=O |
| 0.32 | CCC[C@@H]1NC(=O)[C@@H](NC(=O)[C@@H](NC(=O)OC(C)(C)C)C(C)(C)C)c2ccc(Oc3cc(-c4ccccc4)nc4cc(OC)ccc34)c(c2)/C=C\CCCCS(=O)(=O)NC1=O |
| 0.57 | CCC[C@@H]1NC(=O)[C@@H](NC(=O)[C@@H](NC(=O)OC(C)(C)C)C(C)(C)C)c2ccc(Oc3cc(-c4ccccc4)nc4cc(OC)ccc34)c(c2)CCCCCCS(=O)(=O)NC1=O |
| 0.222 | CCC[C@@H]1NC(=O)[C@@H](NC(=O)[C@@H](NC(=O)OC(C)(C)C)C(C)(C)C)c2ccc(Oc3cc(-c4ccccc4)nc4cc(OC)ccc34)c(c2)C/C=C/CS(=O)(=O)NC1=O |
| 0.47 | CCC[C@@H]1NC(=O)[C@@H](NC(=O)[C@@H](NC(=O)OC(C)(C)C)C(C)(C)C)c2ccc(Oc3cc(-c4ccccc4)nc4cc(OC)ccc34)c(c2)C/C=C/CCS(=O)(=O)NC1=O (mixture of isomers) |
